Measured values: publication PMC11661184 (bioRxiv, 2024)
No end group written: not given here.

System: CaM (Calmodulin-agarose)
Experiment: CaM-agarose pulldown of TRPA1 constructs
Format: binding
Details: for CaM binding of MBP-tagged C-terminal peptides: expressed in HEK293T; for CaM binding of truncated hTRPA1 constructs: CaM-agarose pulldown, HEK293T lysate, immunoblot
Outline: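 HEK293T cells were transfected with tagged TRPA1 constructs and lysed after 16-24 h in Tris pH 8.0 buffer containing 5 mM DDM and 500 µM EGTA. Free Ca²⁺ was set with CaCl₂, calculated from EGTA constants. 100 µg lysate was incubated with CaM-agarose for 1 h at 4 °C, washed, then eluted with 5 mM EGTA. Detection was by anti-FLAG or anti-MBP immunoblot, with tubulin input control. Enrichment is relative to the maximum within each replicate.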

Row | Molecule | CaM binding of MBP-tagged C-terminal peptides (absence or presence of Ca2+) | CaM binding of truncated hTRPA1 constructs | further results
1 | hTRPA1^1079–1119: MBP-tagged full hTRPA1 unresolved C-terminus (EDDDSHCSFQDRFKKEQMEQRNSRWNTVLRAVKAKTHHLEP; also: MBP-tagged) | bound CaM in a Ca^2+-dependent manner |  | 
2 | hTRPA1^1099–1119: MBP-tagged smaller fragment of hTRPA1 C-terminus (RNSRWNTVLRAVKAKTHHLEP; also: MBP-tagged) | bound CaM in a Ca^2+-dependent manner |  | 
3 | WT mouse: WT mouse TRPA1, MBP-tagged |  |  | CaM binding of TRPA1 species orthologues (MBP-tagged constructs, absence or presence of Ca2+, four independent experiments): bound CaM in a Ca^2+-dependent manner
4 | hTRPA1^S488-T1078: minimal hTRPA1 construct previously used for structural determination, retains the CaMBD (protein) SPLHFAASYGRINTCQRLLQDISDTRLLNEGDLHGMTPLHLAAKNGHDKVVQLLLKKGALFLSDHNGWTALHHASMGGYTQTMKVILDTNLKCTDRLDEDGNTALHFAAREGHAKAVALLLSHNADIVLNKQQASFLHLALHNKRKEVVLTIIRSKRWDECLKIFSHNSPGNKCPITEMIEYLPECMKVLLDFCMLHSTEDKSCRDYYIEYNFKYLQCPLEFTKKTPTQDVIYEPLTALNAMVQNNRIELLNHPVCKEYLLMKWLAYGFRAHMMNLGSYCLGLIPMTILVVNIKPGMAFNSTGIINETSDHSEILDTTNSYLIKTCMILVFLSSIFGYCKEAGQIFQQKRNYFMDISNVLEWIIYTTGIIFVLPLFVEIPAHLQWQCGAIAVYFYWMNFLLYLQRFENCGIFIVMLEVILKTLLRSTVVFIFLLLAFGLSFYILLNLQDPFSSPLLSIIQTFSMMLGDINYRESFLEPYLRNELAHPVLSFAQLVSFTIFVPIVLMNLLIGLAVGDIAEVQKHASLKRIAMQVELHTSLEKKLPLWFLRKVDQKSTIVYPNKPRSGGMLFHIFCFLFCTGEIRQEIPNADKSLEMEILKQKYRLKDLTFLLEKQHELIKLIIQKMEIISET |  | failed to bind CaM in vitro | 
5 | hTRPA1^M62-T1078: hTRPA1 construct containing full ARD but lacking the structurally unresolved N- and C-termini (protein) MDTFFLHYAAAEGQIELMEKITRDSSLEVLHEMDDYGNTPLHCAVEKNQIESVKFLLSRGANPNLRNFNMMAPLHIAVQGMNNEVMKVLLEHRTIDVNLEGENGNTAVIIACTTNNSEALQILLKKGAKPCKSNKWGCFPIHQAAFSGSKECMEIILRFGEEHGYSRQLHINFMNNGKATPLHLAVQNGDLEMIKMCLDNGAQIDPVEKGRCTAIHFAATQGATEIVKLMISSYSGSVDIVNTTDGCHETMLHRASLFDHHELADYLISVGADINKIDSEGRSPLILATASASWNIVNLLLSKGAQVDIKDNFGRNFLHLTVQQPYGLKNLRPEFMQMQQIKELVMDEDNDGCTPLHYACRQGGPGSVNNLLGFNVSIHSKSKDKKSPLHFAASYGRINTCQRLLQDISDTRLLNEGDLHGMTPLHLAAKNGHDKVVQLLLKKGALFLSDHNGWTALHHASMGGYTQTMKVILDTNLKCTDRLDEDGNTALHFAAREGHAKAVALLLSHNADIVLNKQQASFLHLALHNKRKEVVLTIIRSKRWDECLKIFSHNSPGNKCPITEMIEYLPECMKVLLDFCMLHSTEDKSCRDYYIEYNFKYLQCPLEFTKKTPTQDVIYEPLTALNAMVQNNRIELLNHPVCKEYLLMKWLAYGFRAHMMNLGSYCLGLIPMTILVVNIKPGMAFNSTGIINETSDHSEILDTTNSYLIKTCMILVFLSSIFGYCKEAGQIFQQKRNYFMDISNVLEWIIYTTGIIFVLPLFVEIPAHLQWQCGAIAVYFYWMNFLLYLQRFENCGIFIVMLEVILKTLLRSTVVFIFLLLAFGLSFYILLNLQDPFSSPLLSIIQTFSMMLGDINYRESFLEPYLRNELAHPVLSFAQLVSFTIFVPIVLMNLLIGLAVGDIAEVQKHASLKRIAMQVELHTSLEKKLPLWFLRKVDQKSTIVYPNKPRSGGMLFHIFCFLFCTGEIRQEIPNADKSLEMEILKQKYRLKDLTFLLEKQHELIKLIIQKMEIISET |  | failed to bind CaM | 
